# Measurements from different studies.
# Compare with care: the assays were run in different laboratories.
# Target: Glucocorticoid receptor (NR3C1, Homo sapiens, UniProt P04150)
# One construct used (P04150 1-777): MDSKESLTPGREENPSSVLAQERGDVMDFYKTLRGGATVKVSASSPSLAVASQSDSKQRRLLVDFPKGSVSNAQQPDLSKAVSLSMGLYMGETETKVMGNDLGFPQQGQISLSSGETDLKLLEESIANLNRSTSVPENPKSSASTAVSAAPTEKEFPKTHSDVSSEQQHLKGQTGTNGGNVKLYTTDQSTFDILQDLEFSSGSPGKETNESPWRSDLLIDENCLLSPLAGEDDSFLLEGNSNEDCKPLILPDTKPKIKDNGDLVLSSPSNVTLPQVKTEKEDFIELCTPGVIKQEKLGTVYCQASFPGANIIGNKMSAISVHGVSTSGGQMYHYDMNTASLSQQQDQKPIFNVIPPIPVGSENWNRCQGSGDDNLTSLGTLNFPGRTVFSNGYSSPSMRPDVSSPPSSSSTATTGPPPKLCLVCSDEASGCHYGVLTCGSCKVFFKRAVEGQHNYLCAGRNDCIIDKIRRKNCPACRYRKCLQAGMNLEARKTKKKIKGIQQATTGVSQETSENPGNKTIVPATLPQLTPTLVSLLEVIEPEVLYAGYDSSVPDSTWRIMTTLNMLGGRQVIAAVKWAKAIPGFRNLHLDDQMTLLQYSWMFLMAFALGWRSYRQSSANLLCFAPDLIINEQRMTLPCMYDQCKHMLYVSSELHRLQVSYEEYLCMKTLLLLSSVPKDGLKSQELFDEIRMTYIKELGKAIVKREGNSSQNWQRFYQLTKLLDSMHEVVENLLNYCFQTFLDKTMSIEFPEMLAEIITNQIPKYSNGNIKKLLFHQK
Structure (SMILES),assay,setting,quantity,value
Nc1ncc(-c2nc(N3CCOCC3)nc(N3CCOCC3)n2)c(C(F)F)n1,"cell-free assay, radioligand",10 µM,remaining signal,105%
O=C(Nc1cccnn1)N1CCN([C@@H]2CCOc3cc(C(F)(F)F)ccc32)CC1,cell-free assay,20 µM,inhibition,4%
CN(CCN1CCC(OC(=O)Nc2ccccc2-c2ccccc2)CC1)C(=O)c1ccc(CN2CCC(C(N)=O)CC2)cc1,"ligand displacement, radioligand",1 µM,inhibition,-8%
C[C@H](C(=O)N[C@H]1COc2ccccc2[C@@H]1S(C)(=O)=O)c1ccc(F)cc1,cell-free assay,10 µM,inhibition,14%
Clc1ccc2c(C3CCN(CCc4c[nH]c5ccccc45)CC3)c[nH]c2c1,"ligand displacement, radioligand",10 µM,inhibition,7%
CC(C)N1CCC[C@H]1CNC(=O)c1cn(C2CCCC2)c(=O)c2c1c1ccccc1n2C,"ligand displacement, radioligand",10 µM,inhibition,1%
COCc1c(-c2cc3cc(C)cc(OC)c3s2)c2c(N)ncnn2c1CN1CCNC(=O)C1,"ligand displacement, radioligand",10 µM,inhibition,-1%
c1ccc(C(NCCNC(c2ccccc2)c2ccccc2)c2ccccc2)cc1,cell-free assay,10 µM,inhibition,6%
